Test results published in ChEMBL document CHEMBL4118252, “Identification of novel thiazolo[5,4-d]pyrimidine derivatives as human A1 and A2A adenosine receptor antagonists/inverse agonists” (Bioorg Med Chem, 2018).
pIC50, pKi: −log10 of the molar value. Values belong to the molecule of their own block, whether it stands above or below them.

Experiments:
Adenosine receptor A2a [1] = biological target: T1, Adenosine receptor A2a (Homo sapiens, UniProt P29274); test: Displacement of [3H]-ZM 241,385 from human A2A adenosine receptor expressed in CHO cell membranes at 10 uM after 60 mins by scintillation counting method relative to control
T1 sequence (P29274 whole entry): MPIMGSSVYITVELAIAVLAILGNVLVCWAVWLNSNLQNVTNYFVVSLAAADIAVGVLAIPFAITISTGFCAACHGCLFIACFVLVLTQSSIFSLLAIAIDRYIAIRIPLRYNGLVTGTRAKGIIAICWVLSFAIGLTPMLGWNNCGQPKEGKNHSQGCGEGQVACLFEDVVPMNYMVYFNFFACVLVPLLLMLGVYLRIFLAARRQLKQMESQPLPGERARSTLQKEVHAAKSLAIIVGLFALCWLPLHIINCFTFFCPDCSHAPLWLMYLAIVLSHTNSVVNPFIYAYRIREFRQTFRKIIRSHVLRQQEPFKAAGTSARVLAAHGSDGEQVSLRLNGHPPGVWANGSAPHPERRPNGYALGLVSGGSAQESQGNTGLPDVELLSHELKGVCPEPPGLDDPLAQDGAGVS
In short: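 Using 1 nM [3H]-ZM 241385 on hA2A CHO membranes, 60 min, 4°C, 50 mM Tris-HCl pH 7.4, 10 mM MgCl2; 1 µM ZM 241385 for nonspecific binding; filtered and counted. Percent inhibition measured at 10 µM compound.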

Adenosine receptor A2a [2] = biological target: T1, Adenosine receptor A2a; test: Displacement of [3H]-ZM 241,385 from human A2A adenosine receptor expressed in CHO cell membranes after 60 mins by scintillation counting method
In short: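 hA2A CHO membranes (50 µg protein/100 µl), 1 nM [3H]-ZM 241385, graded test concentrations, 60 min at 4°C in 50 mM Tris-HCl pH 7.4 with 10 mM MgCl2. Nonspecific: 1 µM ZM 241385.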

Adenosine receptor A1 [3] = biological target: T2, Adenosine receptor A1 (Homo sapiens, UniProt P30542); test: Displacement of [3H]-DPCPX from human A1 adenosine receptor expressed in CHO cell membranes after 90 mins by scintillation counting method
T2 sequence (P30542 whole entry): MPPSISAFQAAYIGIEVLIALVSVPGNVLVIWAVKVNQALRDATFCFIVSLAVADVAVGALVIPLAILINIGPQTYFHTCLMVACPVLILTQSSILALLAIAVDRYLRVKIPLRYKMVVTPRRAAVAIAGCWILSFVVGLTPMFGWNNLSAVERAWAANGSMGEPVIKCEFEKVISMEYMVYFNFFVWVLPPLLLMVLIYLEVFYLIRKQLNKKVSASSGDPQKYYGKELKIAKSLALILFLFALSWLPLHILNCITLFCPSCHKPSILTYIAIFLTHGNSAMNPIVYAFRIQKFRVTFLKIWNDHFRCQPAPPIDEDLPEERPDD
In short: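 Membranes from CHO cells expressing hA1 (50 µg protein/100 µl) incubated with 1 nM [3H]-DPCPX and varying test concentrations, 25°C, 90 min, 50 mM Tris-HCl pH 7.4. Nonspecific binding with 1 µM DPCPX. Filtration over glass fiber filters, scintillation counting.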

Adenosine receptor A3 = biological target: T3, Adenosine receptor A3 (Homo sapiens, UniProt P0DMS8); test: Displacement of [125I]-ABMECA from human A3 adenosine receptor expressed in CHO cell membranes after 120 mins by scintillation counting method
T3 sequence (P0DMS8 whole entry): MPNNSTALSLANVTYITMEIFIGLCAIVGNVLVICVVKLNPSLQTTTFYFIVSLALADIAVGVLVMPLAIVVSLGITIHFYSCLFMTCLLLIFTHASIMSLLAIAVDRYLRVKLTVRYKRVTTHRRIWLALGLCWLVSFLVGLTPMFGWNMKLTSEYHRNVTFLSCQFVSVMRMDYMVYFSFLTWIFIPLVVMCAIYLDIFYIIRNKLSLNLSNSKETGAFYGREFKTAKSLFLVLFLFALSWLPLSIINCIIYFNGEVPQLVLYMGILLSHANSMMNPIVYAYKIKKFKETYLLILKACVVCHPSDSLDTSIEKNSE

Adenosine receptor A2b = biological target: T4, Adenosine receptor A2b (Homo sapiens, UniProt P29275); test: Antagonist activity at human A2B adenosine receptor assessed as inhibition of NECA-stimulated cAMP level after 30 mins by Alphascreen assay; type: functional
T4 sequence (P29275 whole entry): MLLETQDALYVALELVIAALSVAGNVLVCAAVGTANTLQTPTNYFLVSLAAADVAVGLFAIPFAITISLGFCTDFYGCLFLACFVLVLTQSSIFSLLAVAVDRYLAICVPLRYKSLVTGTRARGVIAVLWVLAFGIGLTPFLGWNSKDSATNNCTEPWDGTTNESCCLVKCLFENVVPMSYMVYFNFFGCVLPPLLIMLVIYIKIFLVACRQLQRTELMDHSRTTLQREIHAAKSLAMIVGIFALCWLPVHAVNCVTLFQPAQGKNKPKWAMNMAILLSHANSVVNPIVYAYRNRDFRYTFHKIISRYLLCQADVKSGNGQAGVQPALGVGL
In short: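 Cells with compounds and anti-cAMP acceptor beads 30 min, then streptavidin donor beads plus biotinylated cAMP 1 h; AlphaScreen read. IC50 by sigmoid nonlinear regression.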

Adenosine receptor A2a [4] = biological target: T1, Adenosine receptor A2a; test: Inverse agonist activity at human A2A adenosine receptor expressed in CHO cells assessed as inhibition of basal cAMP level after 30 mins by Alphascreen assay; type: functional, cell-based
In short: (§1)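 hA2A CHO cells exposed to varied compound concentrations without agonist, measuring decrease of basal cAMP; AlphaScreen detection (30 min acceptor beads, then 1 h donor beads with biotinylated cAMP). IC50 from sigmoid nonlinear fit, Emax efficacy; mean ± SEM.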

Adenosine receptor A2a [5] = biological target: T1, Adenosine receptor A2a; test: Inverse agonist activity at human A2A adenosine receptor expressed in CHO cells assessed as inhibition of basal cAMP level after 30 mins by Alphascreen assay relative to control; type: functional, cell-based; in short: as §1
Adenosine receptor A2a [6] = biological target: T1, Adenosine receptor A2a; test: Antagonist activity at human A2A adenosine receptor expressed in CHO cells assessed as inhibition of CGS21680-stimulated cAMP level after 30 mins by Alphascreen assay relative to control; type: functional, cell-based
In short: (§2)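 Same hA2A CHO cAMP experiment run in presence of CGS 21680 (10 nM); compounds at varied concentrations, AlphaScreen cAMP detection (30 min, then 1 h). IC50 via sigmoid nonlinear regression, Emax efficacy; four experiments in triplicate, mean ± SEM.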

Adenosine receptor A2a [7] = biological target: T1, Adenosine receptor A2a; test: Antagonist activity at human A2A adenosine receptor expressed in CHO cells assessed as inhibition of CGS21680-stimulated cAMP level after 30 mins by Alphascreen assay; type: functional, cell-based; in short: as §2
[8] = biological target: T5, Adenosine receptor A2b (Homo sapiens) (UniProt P29275); test: Antagonist activity at human A2B adenosine receptor assessed as inhibition of NECA-stimulated cAMP level at 10 uM after 30 mins by Alphascreen assay relative to control; type: functional
T5 sequence (whole entry): T4 sequence (P29275 whole entry)

Adenosine receptor A1 [9] = biological target: T2, Adenosine receptor A1; test: Antagonist activity at human A1 adenosine receptor expressed in CHO cells assessed as inhibition of CCPA-induced reduction of forskolin-stimulated cAMP level after 30 mins by Alphascreen assay; type: functional, cell-based
In short: (§3)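 hA1 CHO cells given Forskolin (5 µM) and 1 nM CCPA with varied compound concentrations; AlphaScreen cAMP detection (30 min with acceptor beads, then donor beads/biotinylated cAMP 1 h). IC50 by sigmoid nonlinear regression; Emax as efficacy in reversing CCPA inhibition; mean ± SEM.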

[10] = biological target: T6, Adenosine receptor A1 (Homo sapiens) (UniProt P30542); test: Modulation of human A1 adenosine receptor expressed in CHO cells assessed as forskolin-stimulated cAMP level after 30 mins by Alphascreen assay relative to control; type: functional, cell-based
T6 sequence (whole entry): T2 sequence (P30542 whole entry)
In short: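 In hA1 CHO cells, compounds incubated with Forskolin (5 µM) without agonist; cAMP quantified by AlphaScreen (30 min acceptor-bead step, then 1 h donor beads and biotinylated cAMP). Expressed as % of Forskolin-stimulated cAMP (100%); mean ± SEM.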

[11] = biological target: T6, Adenosine receptor A1 (Homo sapiens); test: Antagonist activity at human A1 adenosine receptor expressed in CHO cells assessed as inhibition of CCPA-induced reduction of forskolin-stimulated cAMP level after 30 mins by Alphascreen assay relative to control; type: functional, cell-based; in short: as §3

Structure (SMILES): COc1cccc(CNc2nc(N)c3nc(-c4cnccn4)sc3n2)c1
pKi (Adenosine receptor A2a [2]): 6.01

Structure (SMILES): Nc1nc(NCCc2ccc(O)cc2)nc2sc(-c3ccccc3)nc12
pKi (Adenosine receptor A1 [3]): 6.62 | pKi (Adenosine receptor A3): 5.79 | pKi (Adenosine receptor A2a [2]): 7.02 | pIC50 (Adenosine receptor A2b): 5.12

Structure (SMILES): Nc1nc(NCCc2ccccc2)nc2sc(-c3ccccc3)nc12
pKi (Adenosine receptor A1 [3]): 6.92 | pKi (Adenosine receptor A3): 5.64 | pKi (Adenosine receptor A2a [2]): 6.39 | pIC50 (Adenosine receptor A2b): 5.36

Structure (SMILES): Nc1nc(NCc2cccs2)nc2sc(-c3ccccc3)nc12
pIC50 (Adenosine receptor A2a [4]): 7.44 | Emax (Adenosine receptor A2a [5]): 64% | Emax (Adenosine receptor A2a [6]): 131% | pIC50 (Adenosine receptor A2a [7]): 7.37 | pKi (Adenosine receptor A2a [2]): 7.55

Structure (SMILES): COc1ccccc1CNc1nc(N)c2nc(-c3ccccc3)sc2n1
pIC50 (Adenosine receptor A2a [4]): 8.27 | pIC50 (Adenosine receptor A2a [7]): 8.12 | pKi (Adenosine receptor A2a [2]): 8.33

Structure (SMILES): COc1cccc(CNc2nc(N)c3nc(-c4ccccc4)sc3n2)c1
pIC50 (Adenosine receptor A2a [4]): 7.32 | Emax (Adenosine receptor A2a [5]): 52% | Emax (Adenosine receptor A2a [6]): 128% | pIC50 (Adenosine receptor A2a [7]): 7.18 | pKi (Adenosine receptor A2a [2]): 7.38

Structure (SMILES): COc1ccc(CCNc2nc(N)c3nc(-c4ccccc4)sc3n2)cc1
inhibition [8]: 33% | pKi (Adenosine receptor A1 [3]): 6.31 | pKi (Adenosine receptor A3): 5.45 | pKi (Adenosine receptor A2a [2]): 6.39 | pIC50 (Adenosine receptor A2b): < 5.00

Structure (SMILES): Nc1nc(NCc2ccccc2)nc2sc(-c3ccccc3)nc12
pKi (Adenosine receptor A2a [2]): 6.94

Structure (SMILES): Nc1nc(NCc2cccs2)nc2sc(-c3cnccn3)nc12
pKi (Adenosine receptor A2a [2]): 6.66

Structure (SMILES): COc1ccccc1CNc1nc(N)c2nc(-c3cnccn3)sc2n1
pKi (Adenosine receptor A2a [2]): 7.10

More lines, now with the values ahead:

inhibition (Adenosine receptor A2a [1]): 1% | pKi (Adenosine receptor A2a [2]): < 5.00
Structure (SMILES): Nc1nc(Nc2ccccc2)nc2sc(-c3ccccc3)nc12

pKi (Adenosine receptor A2a [2]): 6.87
Structure (SMILES): COc1ccccc1CNc1nc(N)c2nc(C)sc2n1

pKi (Adenosine receptor A2a [2]): 6.67
Structure (SMILES): COc1cccc(CNc2nc(N)c3nc(C)sc3n2)c1

pKi (Adenosine receptor A2a [2]): 6.50
Structure (SMILES): Cc1nc2c(N)nc(NCc3cccs3)nc2s1

pKi (Adenosine receptor A1 [3]): 6.85 | pKi (Adenosine receptor A3): 6.26 | pKi (Adenosine receptor A2a [2]): 7.11 | pIC50 (Adenosine receptor A2b): 5.96
Structure (SMILES): Cc1nc2c(N)nc(NCCc3ccccc3)nc2s1

pKi (Adenosine receptor A2a [2]): 6.27
Structure (SMILES): Cc1nc2c(N)nc(NCc3ccccc3)nc2s1

pKi (Adenosine receptor A2a [2]): 6.22
Structure (SMILES): Cc1nc2c(N)nc(Nc3ccccc3)nc2s1

pIC50 (Adenosine receptor A1 [9]): 6.97 | Activity [10]: 100% | pKi (Adenosine receptor A1 [3]): 7.04 | pIC50 (Adenosine receptor A2a [4]): 7.08 | pKi (Adenosine receptor A3): 5.82 | Emax (Adenosine receptor A2a [5]): 58% | Emax [11]: 98% | Emax (Adenosine receptor A2a [6]): 124% | pIC50 (Adenosine receptor A2a [7]): 6.99 | pKi (Adenosine receptor A2a [2]): 7.21 | pIC50 (Adenosine receptor A2b): 6.87
Structure (SMILES): Cc1nc2c(N)nc(NCCc3cccs3)nc2s1
